Laboratory results published in ChEMBL document CHEMBL2203014, “Structure-Based Design of Potent and Selective CK1γ Inhibitors” (ACS Med Chem Lett, 2012).
pIC50: −log10 of the molar value.

Legend:
[1] = molecular target: Glycogen synthase kinase-3 beta (Homo sapiens, UniProt P49841)
[2] = molecular target: T1, Casein kinase I isoform gamma-2 (Homo sapiens, UniProt P78368)
[3] = molecular target: Casein kinase I isoform alpha (Homo sapiens, UniProt P48729); experiment: Inhibition of CK1-alpha using biotin[long chain]-KKRRRAL{pS}VATLPGL substrate in presence of 8 uM ATP
[4] = molecular target: Casein kinase I isoform delta (Homo sapiens, UniProt P48730)
[5] = molecular target: T1, Casein kinase I isoform gamma-2; experiment: Inhibition of CK1-gamma2 in human RKO cell assessed as inhibition of Wnt3a-induced Wnt signaling treated 1 hr prior to Wnt3a ligand addition measured after 18 to 24 hrs by luciferase reporter gene assay
[6] = Selectivity ratio of IC50 for CK1-alpha to IC50 for CK1-gamma2
[7] = Selectivity ratio of IC50 for CK1-delta to IC50 for CK1-gamma2
[8] = Plasma concentration in HEK-293 cells xenografted in nude mouse at 50 mg/kg, po after 6 hrs; format: ADME, organism-based, HEK293; set-up: dose 50 mg/kg, route oral
How it was run: (§1)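 Athymic nude mice carried subcutaneous tumors of HEK293 cells constitutively expressing LRP6 with doxycycline-inducible CK1γ. Doxycycline (0.5 mg/mL) was given in drinking water for 24 h to stimulate LRP6 phosphorylation, then compound was dosed orally at 50 mg/kg. Tumor and plasma were collected 6 h post-dose. Tumor phospho-LRP6 was quantified by electrochemiluminescent assay, and plasma total and unbound exposure were determined.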

[9] = test system: Plasma; experiment: Unbound concentration in HEK293 cells xenografted in nude mouse at 50 mg/kg, po after 6 hrs; format: ADME, organism-based; set-up: dose 50 mg/kg, route oral; conditions: in vivo
How it was run: as §1

[10] = test system: Mus musculus; experiment: Inhibition of CK1-gamma-mediated LRP6 phosphorylation in HEK293 cells xenografted in nude mouse at 50 mg/kg, po after 6 hrs by electrochemiluminescent assay; format: functional; conditions: HEK293, 6 h
How it was run: as §1

[11] = AUC in […] mouse at 30 mg/kg, po; format: ADME, organism-based; set-up: dose 30 mg/kg, route oral; conditions: plasma
How it was run: (§2)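 Oral PK in male CD1 mice, 3 animals per study, dosed at 30 mg/kg po. Vehicle: 10.0% Pluronic F68 / 30.0% HPBCD / 60.0% water with MSA, pH 2.5. Cmax, t1/2, Tmax and AUC were taken from plasma exposure.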

[12] = Tmax in […] mouse at 30 mg/kg, po; format: ADME, organism-based; set-up: dose 30 mg/kg, route oral; conditions: in vivo
How it was run: as §2

[13] = Half life in […] mouse at 30 mg/kg, po; format: ADME, organism-based; set-up: dose 30 mg/kg, route oral; conditions: in vivo
How it was run: as §2

[14] = Plasma protein binding in mouse; format: ADME, cell-free; conditions: read-out: PPB (converted)
[15] = Cmax in […] mouse at 30 mg/kg, po; format: ADME, organism-based; set-up: dose 30 mg/kg, route oral; conditions: in vivo
How it was run: as §2

[16] = Intrinsic clearance in human liver microsomes at 1 uM after 30 mins; format: ADME, Microsome; conditions: read-out: CLH
How it was run: (§3)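 Liver microsome turnover (human or rat): compound at 1 μM incubated with microsomes for 30 min. Intrinsic clearance reported in μL/(min·mg).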

[17] = Plasma protein binding in rat; format: ADME, cell-free; conditions: read-out: PPB (converted)
[18] = Intrinsic clearance in rat liver microsomes at 1 uM after 30 mins; format: ADME, Microsome; conditions: read-out: CLH
How it was run: as §3

[19] = molecular target: T1, Casein kinase I isoform gamma-2; experiment: Inhibition of human CK1-gamma2 in HEK293 cells assessed as inhibition of doxcycline-induced LRP6 phosphorylation after 2 hrs by electrochemiluminescence analysis; format: cell-based

T1 sequence (P78368 whole entry, canonical isoform): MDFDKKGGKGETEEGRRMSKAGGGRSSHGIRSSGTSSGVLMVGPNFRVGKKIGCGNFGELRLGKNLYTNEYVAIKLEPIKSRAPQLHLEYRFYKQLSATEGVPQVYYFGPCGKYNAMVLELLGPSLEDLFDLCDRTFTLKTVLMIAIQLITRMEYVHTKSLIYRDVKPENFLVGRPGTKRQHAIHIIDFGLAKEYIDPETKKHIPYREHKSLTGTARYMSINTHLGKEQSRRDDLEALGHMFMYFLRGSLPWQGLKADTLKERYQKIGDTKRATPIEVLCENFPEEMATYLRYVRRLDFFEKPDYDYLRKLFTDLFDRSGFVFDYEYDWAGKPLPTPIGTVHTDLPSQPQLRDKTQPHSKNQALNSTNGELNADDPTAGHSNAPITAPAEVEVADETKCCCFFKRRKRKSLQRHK
Chain of Casein kinase I isoform delta (P48730 whole entry, canonical isoform): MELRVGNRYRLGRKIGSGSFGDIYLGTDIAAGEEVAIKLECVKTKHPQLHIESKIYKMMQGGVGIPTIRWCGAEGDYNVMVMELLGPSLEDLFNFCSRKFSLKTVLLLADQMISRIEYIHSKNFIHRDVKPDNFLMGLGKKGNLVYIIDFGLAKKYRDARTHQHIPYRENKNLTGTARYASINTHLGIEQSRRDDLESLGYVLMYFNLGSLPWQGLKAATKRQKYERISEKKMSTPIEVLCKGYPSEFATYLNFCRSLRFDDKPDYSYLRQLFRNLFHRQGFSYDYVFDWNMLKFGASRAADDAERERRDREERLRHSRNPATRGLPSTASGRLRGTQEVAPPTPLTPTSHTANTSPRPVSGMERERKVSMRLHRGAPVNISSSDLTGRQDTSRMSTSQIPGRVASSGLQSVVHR
Chain of Casein kinase I isoform alpha (P48729 whole entry, canonical isoform): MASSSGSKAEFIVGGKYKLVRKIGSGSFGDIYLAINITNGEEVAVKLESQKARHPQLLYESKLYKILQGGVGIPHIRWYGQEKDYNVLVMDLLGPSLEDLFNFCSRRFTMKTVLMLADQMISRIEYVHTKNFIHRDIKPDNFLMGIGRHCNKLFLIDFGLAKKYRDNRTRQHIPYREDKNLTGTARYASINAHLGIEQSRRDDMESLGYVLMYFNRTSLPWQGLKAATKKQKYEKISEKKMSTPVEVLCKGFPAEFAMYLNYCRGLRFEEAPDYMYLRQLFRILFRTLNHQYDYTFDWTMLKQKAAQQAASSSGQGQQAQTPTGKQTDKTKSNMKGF
Chain of Glycogen synthase kinase-3 beta (P49841 whole entry, canonical isoform): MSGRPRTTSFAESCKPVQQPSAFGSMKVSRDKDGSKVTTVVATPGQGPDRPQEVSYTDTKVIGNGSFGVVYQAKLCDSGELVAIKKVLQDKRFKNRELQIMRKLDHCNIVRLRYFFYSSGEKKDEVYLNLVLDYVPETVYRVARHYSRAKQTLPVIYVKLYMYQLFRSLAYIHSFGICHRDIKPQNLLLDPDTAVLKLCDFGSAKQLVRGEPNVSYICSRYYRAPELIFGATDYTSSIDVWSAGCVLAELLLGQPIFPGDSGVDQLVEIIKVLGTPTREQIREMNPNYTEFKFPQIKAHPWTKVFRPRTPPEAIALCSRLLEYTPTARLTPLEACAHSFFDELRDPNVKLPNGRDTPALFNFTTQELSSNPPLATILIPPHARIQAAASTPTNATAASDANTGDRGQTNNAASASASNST

Row | Compound | pIC50 [1] | pIC50 [2] | pIC50 [3] | pIC50 [4] | pIC50 [5] | Ratio IC50 [6] | further results
1 | COc1cnc(Nc2ccccc2)nc1-c1cc2c([nH]1)CCNC2=O | 7.80 | 8.10 |  |  |  |  | 
2 | COc1cnc(NCc2ccccc2)nc1-c1cc2c([nH]1)CCNC2=O | 7.01 | 7.48 | 7.72 | 7.66 |  |  | 
3 | COc1cnc(Oc2ccccc2)nc1-c1cc2c([nH]1)CCNC2=O | < 4.20 | 6.07 | 4.73 | 5.31 |  |  | 
4 | COc1cnc(COc2ccc(F)cc2)cc1-c1cc2c([nH]1)CCNC2=O | 5.11 | 8.30 |  |  | 6.23 |  | 
5 | COc1cnc(COc2ccc(F)cc2C)cc1-c1cc2c([nH]1)CCNC2=O | 4.27 | 8.52 | 6.35 | 7.23 | 6.27 | 147 | Ratio IC50 [7]: 20
6 | COc1cnc(COc2ccc(F)c(F)c2)cc1-c1cc2c([nH]1)CCNC2=O | 4.97 | 8.30 | 6.60 | 7.40 | 6.60 | 50 | concentration at 6 h [8]: 2700 nM; Concentration [9]: 130 nM; inhibition in vivo at 50 mg/kg [10]: 42%; AUC [11]: 15.4 µM·h; Tmax [12]: 0.33 h; half-life [13]: 2.7 h; fraction unbound [14]: 0.049; Cmax [15]: 9720 nM; microsomal CLint at 1 µM [16]: 59 µL/min/mg; fraction unbound [17]: 0.031; microsomal CLint at 1 µM [18]: 46 µL/min/mg; Ratio IC50 [7]: 8; pIC50 [19]: 6.70
7 | COc1cnc(-c2cnc3ccccc3c2)nc1-c1cc2c([nH]1)CCNC2=O | 8.83 | 8.10 | 8.05 | 7.17 | < 5.48 | 1 | Ratio IC50 [7]: 8; pIC50 [19]: 6.46
8 | COc1cnc(COc2ccc(F)cc2)nc1-c1cc2c([nH]1)CCNC2=O | 5.95 | 7.62 | 6.84 | 7.24 |  | 6 | 
9 | COc1cnc(/C=C/c2ccc(F)cc2)nc1-c1cc2c([nH]1)CCNC2=O | 5.91 | 7.30 |  |  |  |  | 
10 | COc1cnc(COc2ccc(F)cc2F)cc1-c1cc2c([nH]1)CCNC2=O | 5.40 | 8.52 | 6.65 | 7.44 | 6.40 | 75 | Ratio IC50 [7]: 12
11 | COc1cnc(OCc2ccc(F)cc2)nc1-c1cc2c([nH]1)CCNC2=O | < 4.52 | 7.10 | 7.02 | 6.77 |  |  | 
12 | COc1cnc(COc2cc(F)c(F)cc2C)cc1-c1cc2c([nH]1)CCNC2=O | 4.42 | 8.40 |  |  | 7.36 |  | AUC [11]: 2.1 µM·h; Tmax [12]: 1.17 h; half-life [13]: 1.4 h; fraction unbound [14]: 0.008; Cmax [15]: 560 nM; microsomal CLint at 1 µM [16]: 177 µL/min/mg; microsomal CLint at 1 µM [18]: 106 µL/min/mg; pIC50 [19]: 7.06
13 | COc1cnc(CCc2ccc(F)cc2)nc1-c1cc2c([nH]1)CCNC2=O | 4.59 | 7.77 |  |  |  |  | 
14 | COc1cnc(CCc2ccc(F)cc2)cc1-c1cc2c([nH]1)CCNC2=O | < 4.20 |  |  |  |  |  | 
